Measurements from ChEMBL document CHEMBL4145481, “Synthesis and biological evaluation of novel bavachinin analogs as anticancer agents” (Eur J Med Chem, 2018).

Legend:
A549 [1] = assay: Cytotoxicity against human A549 cells assessed as growth inhibition at 50 uM after 48 hrs by SRB assay relative to control; format: functional; conditions: A549, 48 h, read-out: GI
Summary of the method: (§1)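 SRB growth-inhibition run in RPMI-1640/10% FBS at 37°C, 5% CO₂. Cell lines were seeded (PC-3 7000, MCF-7 8000, A549 7500, HCT-116 7000/well) and attached 24 h. The treatment series included 50 μM, with 48 h exposure. Cells were cold-TCA fixed and stained with 0.4% SRB. Dye was solubilized in 10 mM Tris pH 10.4 and read at 540 nm against untreated control.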

PC-3 [2] = assay: Cytotoxicity against human PC3 cells assessed as growth inhibition at 50 uM after 48 hrs by SRB assay relative to control; format: functional; conditions: PC-3, 48 h, read-out: GI; summary of the method: as §1
HCT-116 [3] = assay: Cytotoxicity against human HCT116 cells assessed as growth inhibition at 50 uM after 48 hrs by SRB assay relative to control; format: functional; conditions: HCT-116, 48 h, read-out: GI; summary of the method: as §1
MCF7 [4] = assay: Cytotoxicity against human MCF7 cells assessed as growth inhibition at 50 uM after 48 hrs by SRB assay relative to control; format: functional; conditions: MCF7, 48 h, read-out: GI; summary of the method: as §1
A549 [5] = assay: Cytotoxicity against human A549 cells assessed as growth inhibition after 48 hrs by SRB assay; format: functional, cell-based; conditions: A549, 48 h
Summary of the method: (§2)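 Cells were grown in RPMI-1640 with 10% FBS and penicillin/streptomycin at 37°C, 5% CO₂. Seeding was PC-3 7000, MCF-7 8000, A549 7500 and HCT-116 7000 cells/well, with 24 h attachment. Cells were exposed to 1, 5, 10, 30 and 50 μM for 48 h, with a 5-fluorouracil reference. Cells were TCA-fixed (1 h, 4°C) and stained with 0.4% SRB. Bound dye was dissolved in 10 mM Tris pH 10.4 and read at 540 nm. IC50 came from the concentration-response.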

PC-3 [6] = assay: Cytotoxicity against human PC3 cells assessed as growth inhibition after 48 hrs by SRB assay; format: functional, cell-based; conditions: PC-3, 48 h; summary of the method: as §2
HCT-116 [7] = assay: Cytotoxicity against human HCT116 cells assessed as growth inhibition after 48 hrs by SRB assay; format: functional, cell-based; conditions: HCT-116, 48 h; summary of the method: as §2
MCF7 [8] = assay: Cytotoxicity against human MCF7 cells assessed as growth inhibition after 48 hrs by SRB assay; format: functional, cell-based; conditions: MCF7, 48 h; summary of the method: as §2
[9] = target: T1, Peroxisome proliferator-activated receptor gamma (Mus musculus, UniProt P37238); assay: Agonist activity at mouse PPARgamma expressed in 293T cells by dual luciferase reporter gene assay; format: cell-based
T1 sequence (P37238 whole entry): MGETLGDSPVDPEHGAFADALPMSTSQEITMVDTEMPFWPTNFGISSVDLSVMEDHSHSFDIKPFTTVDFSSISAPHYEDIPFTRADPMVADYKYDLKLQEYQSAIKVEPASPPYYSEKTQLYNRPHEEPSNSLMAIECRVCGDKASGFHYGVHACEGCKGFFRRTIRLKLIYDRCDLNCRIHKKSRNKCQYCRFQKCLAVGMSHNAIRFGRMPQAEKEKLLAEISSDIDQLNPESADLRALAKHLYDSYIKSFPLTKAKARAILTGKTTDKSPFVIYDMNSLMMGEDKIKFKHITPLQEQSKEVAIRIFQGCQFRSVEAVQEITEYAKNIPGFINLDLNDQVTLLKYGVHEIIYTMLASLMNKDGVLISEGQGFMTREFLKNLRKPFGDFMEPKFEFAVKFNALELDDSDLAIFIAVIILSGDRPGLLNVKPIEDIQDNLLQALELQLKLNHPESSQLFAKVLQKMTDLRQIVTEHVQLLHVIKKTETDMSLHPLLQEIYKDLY

Row | SMILES | inhibition of growth at 50 µM (A549 [1]) [%] | inhibition of growth at 50 µM (PC-3 [2]) [%] | inhibition of growth at 50 µM (HCT-116 [3]) [%] | inhibition of growth at 50 µM (MCF7 [4]) [%] | IC50 (A549 [5]) [µM] | IC50 (PC-3 [6]) [µM] | IC50 (HCT-116 [7]) [µM] | IC50 (MCF7 [8]) [µM] | EC50 [9] [µM]
1 | COc1cc2c(cc1CC=C(C)C)/C(=N/NC(N)=O)C[C@@H](c1ccc(O)cc1)O2 | 77 | 67 | 87 | 93 | 25.3 | 27.7 | 24.3 | 19.5 | 
2 | COc1cc2c(cc1CC=C(C)C)[C@H](O)C[C@@H](c1ccc(O)cc1)O2 | 48 | 13 | 37 | 49 |  |  |  |  | 
3 | COc1cc2c(cc1CC=C(C)C)C(=O)C[C@@H](c1ccc(OC(C)=O)cc1)O2 |  |  |  |  |  |  |  |  | 0.78
4 | COc1cc(O)c(C(=O)/C=C/c2ccc(O)cc2)cc1CC=C(C)C | 68 | 44 | 63 | 73 |  |  |  |  | 
5 | COc1ccc([C@@H]2C/C(=N/OCc3cn(-c4ccccc4CO)nn3)c3cc(CC=C(C)C)c(OC)cc3O2)cc1 | 100 | 100 | 100 | 100 | 30.7 | 26.6 | 29.9 | 23.4 | 
6 | COc1cc2c(cc1CC=C(C)C)/C(=N/O)C[C@@H](c1ccc(O)cc1)O2 | 80 | 81 | 99 | 93 | 11.4 | 31.6 | 29.7 | 23.6 | 
7 | COc1ccc([C@@H]2C/C(=N/OCc3cn(-c4cccc(CO)c4)nn3)c3cc(CC=C(C)C)c(OC)cc3O2)cc1 | 43 | 34 | 27 | 42 |  |  |  |  | 
8 | C#CCOc1ccc([C@@H]2CC(=O)c3cc(CC=C(C)C)c(OC)cc3O2)cc1 | 53 | 52 | 75 | 68 |  |  |  |  | 
9 | C#CCO/N=C1/C[C@@H](c2ccc(OC)cc2)Oc2cc(OC)c(CC=C(C)C)cc21 | 64 | 41 | 65 | 61 |  |  |  |  | 
10 | COc1ccc([C@@H]2C/C(=N/OCc3cn(-c4ccc(O)cc4)nn3)c3cc(CC=C(C)C)c(OC)cc3O2)cc1 | 52 | 64 | 65 | 63 |  |  |  |  | 
11 | COc1ccc([C@@H]2C/C(=N/O)c3cc(CC=C(C)C)c(OC)cc3O2)cc1 | 66 | 45 | 47 | 63 |  |  |  |  | 
12 | COc1cc2c(cc1CC1OC1(C)C)C(=O)C[C@@H](c1ccc(O)cc1)O2 (some centres undefined) | 79 | 92 | 97 | 98 | 29.8 | 27.4 | 29 | 30.9 | 
13 | COc1ccc([C@@H]2C/C(=N/OCc3cn(-c4cc(OC)c(OC)c(OC)c4)nn3)c3cc(CC=C(C)C)c(OC)cc3O2)cc1 | 28 | 36 | 29 | 45 |  |  |  |  | 
14 | COc1ccc([C@@H]2CC(=O)c3cc(CC=C(C)C)c(OC)cc3O2)cc1 | 45 | 58 | 68 | 65 |  |  |  |  | 
